Experimental data: ChEMBL document CHEMBL1139427, “Inhibition of IkappaB kinase-beta and anticancer activities of novel chalcone adamantyl arotinoids” (J Med Chem, 2008)
The source made the active and inactive calls. No cut-off for these calls is given here.

How the values were obtained:
Jurkat [1] = assay: Antiproliferative activity against retinoid related molecule-sensitive human Jurkat cells after 24 hrs by MTT assay; assay type: functional, cell-based
Outline: (§1)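 MTT viability assay. PC-3, T-47D and MDA-MB-468 seeded at 5000/well the day before, switched to 0.5% FBS medium at treatment. Jurkat seeded at 10 000/well (10⁵ cells/mL) in RPMI with 0.5% FBS. Compound 0.125-8 µM from DMSO stocks; DMSO ≤0.1% as control. Jurkat 24 h, others 48 h. MTT 4 h at 37 °C, SDS/HCl solubilization, A595. IC50 from two experiments in triplicate.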

PC-3 = assay: Antiproliferative activity against human PC3 cells after 48 hrs by MTT assay; assay type: functional, cell-based; conditions: PC-3, 48 h; outline: as §1
[2] = target: T1, Retinoic acid receptor gamma (Homo sapiens) (UniProt P13631); assay: Antagonist activity at human RARgamma expressed in african green monkey CV1 cells assessed as all-trans-retinoic acid-stimulated Gal4 transactivation activity by luciferase reporter gene assay; assay type: functional, cell-based; parameters: scale not given: the % may be the effect or the level left; conditions: CV-1
T1 sequence (whole entry): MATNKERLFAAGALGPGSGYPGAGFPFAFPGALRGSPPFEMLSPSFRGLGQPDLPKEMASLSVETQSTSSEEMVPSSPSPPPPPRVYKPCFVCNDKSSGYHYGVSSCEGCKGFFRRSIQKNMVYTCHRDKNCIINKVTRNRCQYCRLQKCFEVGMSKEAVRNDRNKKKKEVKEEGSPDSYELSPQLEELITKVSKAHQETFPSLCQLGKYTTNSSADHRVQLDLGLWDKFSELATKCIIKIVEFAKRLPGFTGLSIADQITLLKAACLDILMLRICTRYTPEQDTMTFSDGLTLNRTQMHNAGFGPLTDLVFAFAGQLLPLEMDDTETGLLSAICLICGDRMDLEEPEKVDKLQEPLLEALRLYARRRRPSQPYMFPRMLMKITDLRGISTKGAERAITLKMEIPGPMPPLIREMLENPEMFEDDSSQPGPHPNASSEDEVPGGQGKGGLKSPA
Outline: (§2)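 Same Gal4-RAR LBD/UAS-luciferase CV-1 transfection, 5% charcoal-treated FBS medium. Cells stimulated with 0.2 µM ATRA alone or with 2 µM compound (10-fold molar excess). Readout after 6 h (RARα, RARβ) or 20 h (RARγ). Luciferase normalized to β-galactosidase, as % of ATRA maximum; mean ± SD, ≥2 experiments in triplicate.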

MDA-MB-468 [3] = assay: Antiproliferative activity against estrogen-independent human MDA-MB-468 cells by MTT assay; assay type: functional, cell-based; conditions: TDE = time-dependent effect
Outline: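 MDA-MB-468 cells exposed to 2 µM compound in 0.5% FBS medium for 24, 48 or 72 h. Proliferation by MTT (A595) relative to DMSO control. Experiment repeated twice with triplicate time points; one representative experiment reported.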

[4] = test system: Retinoid X receptor RXR-alpha (Mus musculus); assay: Inhibition of LGD-1069-mediated mouse RXRalpha activation expressed in african green monkey CV1 cells; conditions: CV-1
Jurkat [5] = assay: Induction of apoptosis in human Jurkat cells assessed as enhanced DEVDase activity after 4 hrs by fluorescence enzymatic assay; assay type: functional, cell-based
Outline: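 Jurkat cells (40 000/well, 10⁶ cells/mL) in RPMI with 0.5% FBS, treated 4 h (2 or 4 µM). Lysed in PIPES/NP-40 buffer 30 min at 4 °C, then diluted into HEPES/CHAPS caspase buffer with 100 µM Ac-DEVD-AFC. AFC release read every 2 min over 30 min at 37 °C (ex 390/em 510 nm). Two experiments in triplicate, mean ± SD.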

[6] = target: T1, Retinoic acid receptor gamma (Homo sapiens); assay: Activity at human RARgamma expressed in african green monkey CV1 cells assessed as enhanced Gal4 transactivation activity by luciferase reporter gene assay; assay type: cell-based; conditions: CV-1
Outline: (§3)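 Gal4 DBD fused to human RAR LBD (α 156-462, β 149-448, γ 158-454), cotransfected into CV-1 cells (20 000/well) with UAS-luciferase and β-galactosidase vectors. 16 h later, medium with 5% charcoal-treated FBS; compound at 2 µM alone, ATRA 1 µM reference. Read after 6 h (RARα, RARβ) or 20 h (RARγ). Normalized luciferase as % of ATRA maximum; mean ± SD, ≥2 experiments in triplicate.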

[7] = target: T2, Inhibitor of nuclear factor kappa-B kinase subunit beta (Homo sapiens) (UniProt O14920); assay: Inhibition of purified recombinant histidine-HA-tagged IKK-beta expressed in SF9 cells at 20 uM
T2 sequence (whole entry): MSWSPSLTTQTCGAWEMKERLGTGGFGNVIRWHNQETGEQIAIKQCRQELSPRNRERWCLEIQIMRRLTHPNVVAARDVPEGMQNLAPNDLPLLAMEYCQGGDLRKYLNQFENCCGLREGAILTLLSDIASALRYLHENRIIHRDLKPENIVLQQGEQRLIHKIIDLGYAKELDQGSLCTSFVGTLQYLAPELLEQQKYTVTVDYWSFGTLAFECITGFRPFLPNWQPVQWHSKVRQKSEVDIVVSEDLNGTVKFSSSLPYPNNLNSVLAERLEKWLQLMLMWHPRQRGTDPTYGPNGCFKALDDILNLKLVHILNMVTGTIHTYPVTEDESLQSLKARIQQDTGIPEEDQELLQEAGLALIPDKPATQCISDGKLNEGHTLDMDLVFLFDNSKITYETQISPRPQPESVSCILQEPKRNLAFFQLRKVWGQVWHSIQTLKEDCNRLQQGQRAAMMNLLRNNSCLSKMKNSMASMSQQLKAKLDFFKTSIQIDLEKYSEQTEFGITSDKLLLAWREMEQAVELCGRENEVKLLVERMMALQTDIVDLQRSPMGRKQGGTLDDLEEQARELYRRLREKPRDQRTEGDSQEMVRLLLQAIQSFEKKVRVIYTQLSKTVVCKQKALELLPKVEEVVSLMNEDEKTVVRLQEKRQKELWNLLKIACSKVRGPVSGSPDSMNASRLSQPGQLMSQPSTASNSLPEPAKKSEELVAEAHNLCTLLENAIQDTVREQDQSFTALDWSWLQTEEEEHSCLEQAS
Outline: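 (His)6-HA-IKKβ expressed in baculovirus-infected Sf9 cells and Ni-resin purified. 100 ng enzyme in MOPS pH 7.0 buffer with 5 µg GST-IκBα, 10 mM MgCl₂, 6.25 µM ATP (Km level) plus ³²P-γ-ATP. Compound (20 µM) preincubated with enzyme/substrate before ATP/Mg addition. 30 min at 30 °C, stopped with phosphoric acid, filter-bound radioactivity counted. No-enzyme background subtracted; activity as ratio to control. Two to four experiments in triplicate.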

[8] = target: T3, Inhibitor of nuclear factor kappa-B kinase subunit beta (Homo sapiens, UniProt O14920); assay: Inhibition of purified recombinant histidine-HA-tagged IKK-beta expressed in SF9 cells
T3 sequence (O14920 whole entry): T2 sequence (whole entry)

[9] = target: T4, Retinoic acid receptor alpha (Homo sapiens) (UniProt P10276); assay: Antagonist activity at human RARalpha expressed in african green monkey CV1 cells assessed as all-trans-retinoic acid-stimulated Gal4 transactivation activity by luciferase reporter gene assay; assay type: functional, cell-based; conditions: CV-1; outline: as §2
T4 sequence (whole entry): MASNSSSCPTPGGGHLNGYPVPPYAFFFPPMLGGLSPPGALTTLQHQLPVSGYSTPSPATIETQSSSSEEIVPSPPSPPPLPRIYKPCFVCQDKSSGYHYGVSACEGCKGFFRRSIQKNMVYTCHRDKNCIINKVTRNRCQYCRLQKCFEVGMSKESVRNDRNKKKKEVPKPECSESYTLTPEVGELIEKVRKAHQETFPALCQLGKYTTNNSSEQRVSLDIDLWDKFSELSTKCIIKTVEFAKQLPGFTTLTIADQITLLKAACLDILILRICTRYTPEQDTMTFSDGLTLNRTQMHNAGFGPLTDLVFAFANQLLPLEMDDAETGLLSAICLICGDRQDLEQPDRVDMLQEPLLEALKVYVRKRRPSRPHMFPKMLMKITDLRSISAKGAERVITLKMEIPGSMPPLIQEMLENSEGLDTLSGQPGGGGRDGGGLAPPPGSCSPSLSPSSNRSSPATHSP

T47D = assay: Antiproliferative activity against estrogen-dependent human T47D cells after 48 hrs by MTT assay; assay type: functional, cell-based; outline: as §1
[10] = test system: Retinoid X receptor RXR-alpha (Mus musculus); assay: Activation of mouse RXRalpha expressed in african green monkey CV1 cells assessed as luciferase activity; conditions: CV-1
[11] = target: T5, Retinoic acid receptor beta (Homo sapiens) (UniProt P10826); assay: Activity at human RARbeta expressed in african green monkey CV1 cells assessed as enhanced Gal4 transactivation activity by luciferase reporter gene assay; assay type: cell-based; conditions: CV-1; outline: as §3
T5 sequence (whole entry): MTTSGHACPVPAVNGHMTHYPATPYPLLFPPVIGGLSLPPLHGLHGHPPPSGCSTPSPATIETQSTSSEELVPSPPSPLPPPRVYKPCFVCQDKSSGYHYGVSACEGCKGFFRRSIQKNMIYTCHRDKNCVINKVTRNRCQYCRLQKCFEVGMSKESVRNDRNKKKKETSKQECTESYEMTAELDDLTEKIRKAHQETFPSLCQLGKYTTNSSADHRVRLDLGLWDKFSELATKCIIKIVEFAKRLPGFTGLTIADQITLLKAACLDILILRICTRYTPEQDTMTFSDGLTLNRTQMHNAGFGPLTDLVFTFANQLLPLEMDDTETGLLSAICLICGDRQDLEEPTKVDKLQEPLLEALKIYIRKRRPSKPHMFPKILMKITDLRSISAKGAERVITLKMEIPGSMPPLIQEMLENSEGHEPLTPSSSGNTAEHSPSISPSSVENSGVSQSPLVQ

MDA-MB-468 [12] = assay: Antiproliferative activity against estrogen-independent human MDA-MB-468 cells after 48 hrs by MTT assay; assay type: functional, cell-based; conditions: MDA-MB-468, 48 h; outline: as §1
[13] = target: T5, Retinoic acid receptor beta (Homo sapiens); assay: Antagonist activity at human RARbeta expressed in african green monkey CV1 cells assessed as all-trans-retinoic acid-stimulated Gal4 transactivation activity by luciferase reporter gene assay; assay type: functional, cell-based; parameters: scale not given: the % may be the effect or the level left; conditions: CV-1; outline: as §2
[14] = target: T4, Retinoic acid receptor alpha (Homo sapiens); assay: Activity at human RARalpha expressed in african green monkey CV1 cells assessed as enhanced Gal4 transactivation activity by luciferase reporter gene assay; assay type: cell-based; conditions: CV-1; outline: as §3
[15] = test system: Retinoid X receptor RXR-alpha (Mus musculus); assay: Inhibition of 9-cis-retinoic acid-mediated mouse RXRalpha activation expressed in african green monkey CV1 cells; conditions: CV-1
MDA-MB-468 [16] = assay: Antiproliferative activity against estrogen-independent human MDA-MB-468 cells at 2 uM after 72 hrs by MTT assay

Row | IC50 (Jurkat [1]) [nM] | IC50 (PC-3) [nM] | Activity [2] | Activity [4] | Activity [6] | inhibition [7] [%] | IC50 [8] [nM] | Activity [9] | IC50 (T47D) [nM] | Activity [10] | Activity [11] | IC50 (MDA-MB-468 [12]) [nM] | Activity [13] | Activity [14] | Activity [15] | Activity [7] | Compound | Activity (MDA-MB-468 [3]) | Activity (Jurkat [5]) | Activity (MDA-MB-468 [16]) [%]
1 | 1200 | 1480 | 30% | inactive | inactive | 65 | 7000 | Active | 3270 | inactive | inactive | 2110 | 30% | inactive | inactive |  | COCCOCOc1ccc(C(=O)/C=C/c2ccc(C(=O)O)cc2)cc1C12CC3CC(CC(C3)C1)C2 | tde | Active | 
2 |  |  |  |  |  |  |  |  |  |  |  |  |  |  |  | Active | Cc1ccc2nc(NCCN)c3ncc(C)n3c2c1 |  |  | 
3 | 1890 | 2510 | Active | inactive | inactive |  |  | Active | 8000 | inactive | inactive | 6080 | Active | inactive | inactive |  | COCCOCOc1cc(O)c(C(=O)/C=C/c2ccc(C(=O)O)cc2)cc1C12CC3CC(CC(C3)C1)C2 | tde | Active | 40
4 |  |  | Active |  |  |  |  | Active |  |  |  |  | Active |  |  |  | CC1(C)CC=C(C#Cc2ccccc2)c2cc(/C=C/c3ccc(C(=O)O)cc3)ccc21 |  |  | 
